Experimental findings from ChEMBL document CHEMBL1153716, “Constrained peptidomimetics reveal detailed geometric requirements of covalent prolyl oligopeptidase inhibitors” (J Med Chem, 2009) are described below.

Calls of active or inactive are those of the source. The rule behind the calls is not given here.

The target of assay [1] is T1, Prolyl endopeptidase (Homo sapiens) (UniProt P48147).
T1 sequence (whole entry): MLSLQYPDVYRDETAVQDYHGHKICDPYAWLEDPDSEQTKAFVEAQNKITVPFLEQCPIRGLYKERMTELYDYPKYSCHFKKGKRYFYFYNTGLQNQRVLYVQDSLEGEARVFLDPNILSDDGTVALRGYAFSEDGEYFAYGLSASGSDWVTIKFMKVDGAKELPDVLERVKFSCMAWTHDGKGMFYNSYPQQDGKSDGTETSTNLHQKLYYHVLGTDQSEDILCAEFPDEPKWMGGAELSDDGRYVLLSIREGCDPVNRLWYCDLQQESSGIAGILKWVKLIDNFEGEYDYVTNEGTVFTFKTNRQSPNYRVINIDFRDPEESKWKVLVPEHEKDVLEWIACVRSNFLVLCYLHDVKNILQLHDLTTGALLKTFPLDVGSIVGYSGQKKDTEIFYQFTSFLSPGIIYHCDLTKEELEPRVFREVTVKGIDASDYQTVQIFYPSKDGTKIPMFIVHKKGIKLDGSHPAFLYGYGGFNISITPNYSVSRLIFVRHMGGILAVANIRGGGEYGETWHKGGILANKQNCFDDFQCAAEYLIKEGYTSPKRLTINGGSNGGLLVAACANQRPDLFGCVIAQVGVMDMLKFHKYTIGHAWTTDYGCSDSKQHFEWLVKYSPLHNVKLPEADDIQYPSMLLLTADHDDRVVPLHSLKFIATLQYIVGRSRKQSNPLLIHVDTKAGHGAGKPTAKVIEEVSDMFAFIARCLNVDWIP
Nature of the assay: Inhibition of prolyl oligopeptidase in human brain derived endothelial cell extracts assessed as blockade of Z-Gly-Pro-AMC substrate hydrolysis at 100 uM by fluorimetric assay. It counts as cell-free. A digest of the protocol:
(§1)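 Confluent human glioblastoma (LN18, LN229, LNZ308), brain endothelial HCEC, or lung PO03 and skin PG98/5 fibroblasts extracted in PBS with 0.1% Triton X-100. Compound was diluted from methanol stock into water and preincubated 5-10 min at room temperature. Z-Gly-Pro-AMC was then added and read by fluorescence. Duplicate wells.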

The target of assay [2] is T1, Prolyl endopeptidase (Homo sapiens). Nature of the assay: Inhibition of prolyl oligopeptidase in intact human brain derived endothelial cells assessed as blockade of Z-Gly-Pro-AMC substrate hydrolysis at 100 uM by fluorimetric assay. The format is cell-based. As to conditions: Endothelial cell. The gist of the method:
(§2)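 Intact confluent human glioblastoma (LN18, LN229, LNZ308), brain endothelial HCEC, or lung PO03 and skin PG98/5 fibroblast monolayers in PBS (pH 7.2-7.4), cells grown beforehand in DMEM with 10% FCS. Compound was diluted from methanol stock into water and preincubated 5-10 min at room temperature. Z-Gly-Pro-AMC was then added and read fluorimetrically. Duplicate wells.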

In assay [3] the target is Dipeptidyl peptidase 4 (Homo sapiens) (UniProt P27487). Nature of the assay: Inhibition of DPP4 in intact human astrocyte derived cells assessed as blockade of Gly-Pro-AMC substrate hydrolysis at 100 uM by fluorimetric assay. The gist of the method: (§3)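 Confluent intact human glioblastoma (LN18, LN229, LNZ308), brain endothelial HCEC, or lung PO03 and skin PG98/5 fibroblast monolayers kept in PBS (pH 7.2-7.4) without detergent. Compound was diluted from methanol stock into water and preincubated 5-10 min at room temperature. Gly-Pro-AMC was then added and hydrolysis read by fluorescence. Duplicate wells.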
Chain of Dipeptidyl peptidase 4 (Homo sapiens) (P27487 whole entry, looked up): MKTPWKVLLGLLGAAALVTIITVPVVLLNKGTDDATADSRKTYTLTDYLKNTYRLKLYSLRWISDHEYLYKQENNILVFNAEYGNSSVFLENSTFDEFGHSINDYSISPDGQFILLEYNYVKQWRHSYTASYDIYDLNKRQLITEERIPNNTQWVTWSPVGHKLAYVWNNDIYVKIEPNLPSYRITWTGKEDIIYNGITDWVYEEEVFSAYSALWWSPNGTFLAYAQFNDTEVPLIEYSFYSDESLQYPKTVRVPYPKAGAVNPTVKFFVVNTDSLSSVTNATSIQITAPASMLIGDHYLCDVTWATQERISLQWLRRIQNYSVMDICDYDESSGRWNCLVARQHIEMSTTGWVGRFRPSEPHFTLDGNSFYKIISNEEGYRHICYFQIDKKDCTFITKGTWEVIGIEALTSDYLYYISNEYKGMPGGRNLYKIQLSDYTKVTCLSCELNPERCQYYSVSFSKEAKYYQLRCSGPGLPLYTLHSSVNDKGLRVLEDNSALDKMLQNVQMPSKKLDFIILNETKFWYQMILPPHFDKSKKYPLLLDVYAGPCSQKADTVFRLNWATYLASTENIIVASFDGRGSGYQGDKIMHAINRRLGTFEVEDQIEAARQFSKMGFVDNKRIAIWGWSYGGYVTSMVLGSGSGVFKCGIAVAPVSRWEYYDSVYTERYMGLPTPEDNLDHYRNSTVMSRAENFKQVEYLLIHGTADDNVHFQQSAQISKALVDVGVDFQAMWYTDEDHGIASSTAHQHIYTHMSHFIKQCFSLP

Assay [4] addresses T1, Prolyl endopeptidase (Homo sapiens). Nature of the assay: Inhibition of prolyl oligopeptidase in intact human fibroblasts assessed as blockade of Z-Gly-Pro-AMC substrate hydrolysis at 100 uM by fluorimetric assay. The gist of the method:
as §2

In assay [5] the target is Dipeptidyl peptidase 4 (Homo sapiens) (UniProt P27487). Put plainly: Inhibition of DPP4 in human brain derived endothelial cell extracts assessed as blockade of Gly-Pro-AMC substrate hydrolysis at 100 uM by fluorimetric assay. It counts as cell-free. The gist of the method: (§4)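 Confluent human cells (glioblastoma LN18, LN229, LNZ308; brain endothelial HCEC; lung PO03 or skin PG98/5 fibroblasts) grown in DMEM with 4.5 g/L glucose and 10% FCS, then lysed in PBS (pH 7.2-7.4) containing 0.1% Triton X-100. Compound was diluted from methanol stock into water and preincubated 5-10 min at room temperature. Gly-Pro-AMC was then added. Duplicate wells.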

Assay [6] concerns the target T1, Prolyl endopeptidase (Homo sapiens). Nature of the assay: Inhibition of prolyl oligopeptidase in human fibroblast extracts assessed as blockade of Z-Gly-Pro-AMC substrate hydrolysis at 100 uM by fluorimetric assay. The gist of the method: as §1
Assay [7] has the same target. Put plainly: Inhibition of prolyl oligopeptidase in human astrocyte derived cell extracts assessed as blockade of Z-Gly-Pro-AMC substrate hydrolysis at 100 uM by fluorimetric assay. The gist of the method:
as §1

Assay [8] addresses Dipeptidyl peptidase 4 (Homo sapiens) (UniProt P27487). Put plainly: Inhibition of DPP4 in intact human brain derived endothelial cells assessed as blockade of Gly-Pro-AMC substrate hydrolysis at 100 uM by fluorimetric assay. It counts as cell-based. As to conditions: Endothelial cell. The gist of the method: as §3
Assay [9] deals with T1, Prolyl endopeptidase (Homo sapiens). Nature of the assay: Inhibition of prolyl oligopeptidase in intact human astrocyte derived cells assessed as blockade of Z-Gly-Pro-AMC substrate hydrolysis at 100 uM by fluorimetric assay. A digest of the protocol:
as §2

Assay [10] deals with Dipeptidyl peptidase 4 (Homo sapiens) (UniProt P27487). Put plainly: Inhibition of DPP4 in intact human fibroblasts assessed as blockade of Gly-Pro-AMC substrate hydrolysis at 100 uM by fluorimetric assay. A digest of the protocol:
as §3

The target is the same in assay [11]. Put plainly: Inhibition of DPP4 in human fibroblast extracts assessed as blockade of Gly-Pro-AMC substrate hydrolysis at 100 uM by fluorimetric assay. The gist of the method:
as §4

Assay [12] has the same target. Nature of the assay: Inhibition of DPP4 in human astrocyte derived cell extracts assessed as blockade of Gly-Pro-AMC substrate hydrolysis at 100 uM by fluorimetric assay. A digest of the protocol:
as §4

Regarding `N#C[C@@H]1CS[C@H]2CC[C@@H](NC(=O)OCc3ccccc3)C(=O)N12`, the inhibition in [1], in assay [2], in [4], in assay [6], in assay [7] and in [9] was greater than 50% throughout. Moreover, the inhibition entry in assay [3], in assay [5], in [8], in [10], in assay [11] and in assay [12] was “inactive” each time.
Regarding `NC(=O)[C@@H]1CS[C@H]2C[C@@H](NC(=O)OCc3ccccc3)C(=O)N21`, the inhibition entry in assay [1], in assay [2], in assay [3], in assay [4], in [5] and in [6] was “inactive” throughout. In addition, the inhibition entry in assay [7], in [8], in assay [9], in [10], in assay [11] and in assay [12] was “inactive” in each case.
Take `C[C@H](NC(=O)OCc1ccccc1)C(=O)N1CCC[C@H]1C#N`: the inhibition entry in assay [3], in [5], in [8], in [10], in assay [11] and in assay [12] was “inactive” in each case.
Regarding `N#C[C@@H]1CS[C@H]2CC[C@H](NC(=O)OCc3ccccc3)C(=O)N12`, the inhibition – broadly, the change of the read-out against control, counted positive when it falls – in [1] was greater than 50%; in [2], 10%; in [4], greater than 50%; in assay [6] it was greater than 50%; in assay [7], greater than 50%; in assay [9] it was greater than 50%. Besides, the inhibition entry in [3], in [5], in [8], in assay [10], in assay [11] and in [12] was “inactive” in each case.
`N#C[C@@H]1CCCN1C(=O)CNC(=O)OCc1ccccc1`: the inhibition result in [3], in assay [5], in assay [8], in [10], in assay [11] and in assay [12] was “inactive” in each case.
In the case of `N#C[C@@H]1CO[C@H]2C[C@H](NC(=O)OCc3ccccc3)C(=O)N12`, the inhibition result in assay [1], in assay [2], in assay [3], in assay [5], in assay [7] and in assay [8] was “inactive” each time. Moreover, the inhibition entry in assay [9], in [10], in [11] and in assay [12] was “inactive” throughout. Besides, the inhibition in assay [4] and in assay [6] was 10% throughout.
Regarding `C[C@H]1O[C@H]2C[C@@H](NC(=O)OCc3ccccc3)C(=O)N2[C@@H]1C#N`, the inhibition in assay [1], in [2] and in [7] was 10% throughout. The inhibition result in assay [3], in assay [4], in assay [5], in assay [6], in [8] and in assay [9] was “inactive” each time. Moreover, the inhibition result in [10], in [11] and in assay [12] was “inactive” throughout.
For `C[C@@H](NC(=O)OCc1ccccc1)C(=O)N1CCC[C@H]1C#N`, the inhibition result in [3], in [5], in assay [8], in assay [10], in [11] and in assay [12] was “inactive” each time.
With `N#C[C@H]1CCCN1C(=O)CNC(=O)OCc1ccccc1`, the inhibition entry in assay [3], in assay [5], in assay [8], in assay [10], in assay [11] and in [12] was “inactive” each time.
Consider `N#C[C@@H]1CCCN1C(=O)OCc1ccccc1`, for which the inhibition in assay [1] and in assay [4] was 10% in each case. Further, the inhibition entry in assay [2], in assay [3], in [5], in assay [6], in assay [7] and in assay [8] was “inactive” throughout. Also, the inhibition result in assay [9], in [10], in assay [11] and in assay [12] was “inactive” each time.
With `NC(=O)[C@@H]1CS[C@H]2C[C@H](NC(=O)OCc3ccccc3)C(=O)N21`, the inhibition entry in assay [1], in assay [2], in assay [3], in assay [4], in [5] and in assay [6] was “inactive” in each case. For the same molecule, the inhibition entry in [7], in assay [8], in assay [9], in [10], in [11] and in [12] was “inactive” each time.
For the molecule `N#C[C@@H]1CO[C@H]2C[C@@H](NC(=O)OCc3ccccc3)C(=O)N12`, the inhibition entry in [1], in assay [2], in assay [3], in [5], in assay [7] and in [8] was “inactive” throughout. In addition, the inhibition entry in assay [9], in assay [10], in assay [11] and in [12] was “inactive” throughout. Moreover, the inhibition in assay [4] and in [6] was 10% each time.
On to `N#C[C@@H]1CCCN1`, for which the inhibition result in assay [1], in [2], in assay [3], in assay [4], in assay [5] and in assay [6] was “inactive” each time. The inhibition result in [7], in assay [8], in assay [9], in assay [10] and in [12] was “inactive” each time.
